In ChEMBL document CHEMBL1137845, “Discovery of N-propylurea 3-benzylpiperidines as selective CC chemokine receptor-3 (CCR3) antagonists” (Bioorg Med Chem Lett, 2004):
Blank lines part the entries; values can stand above or below the compound they belong to.

Columns and labels:
[1] = biological target: T1, C-C chemokine receptor type 3 (Homo sapiens) (UniProt P51677); assay: Inhibitory concentration of compound against C-C chemokine receptor type 3 was determined using human [125I]eotaxin; details: concentration not given here
T1 sequence (whole entry): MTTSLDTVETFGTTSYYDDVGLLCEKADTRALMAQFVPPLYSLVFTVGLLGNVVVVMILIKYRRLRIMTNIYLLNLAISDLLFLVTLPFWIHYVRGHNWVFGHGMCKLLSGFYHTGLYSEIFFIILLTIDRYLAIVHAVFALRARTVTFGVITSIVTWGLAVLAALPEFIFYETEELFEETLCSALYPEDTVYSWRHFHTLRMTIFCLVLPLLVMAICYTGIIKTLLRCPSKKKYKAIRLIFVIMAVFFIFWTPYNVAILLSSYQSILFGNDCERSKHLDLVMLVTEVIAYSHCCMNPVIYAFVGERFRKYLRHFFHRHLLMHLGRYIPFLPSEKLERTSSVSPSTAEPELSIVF
In short: (§1)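 Displacement of 150 pM 125I-labeled human eotaxin from CHO cells (5×10^5 per well), compound 0.0001–1 μM, in RPMI 1640 with 0.5% BSA, 10 mM HEPES, 5 mM MgCl2; filter plates pretreated with 5 μg/mL protamine in PBS pH 7.2. 30 min at room temperature, vacuum filtration, three washes with binding buffer plus 0.5 M NaCl, bound label by liquid scintillation counting.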

[2] = biological target: T2, C-C chemokine receptor type 3 (Homo sapiens, UniProt P51677); assay: Inhibitory concentration against C-C chemokine receptor type 3 using human [125I]eotaxin.; in short: as §1
T2 sequence (P51677 whole entry): T1 sequence (whole entry)

[3] = Effective concentration determined in calcium mobilization assay; assay type: functional
In short: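 Calcium flux in 2×10^5 eosinophils preloaded with Fluo-3AM, stimulated with 10 nM eotaxin, compound 0.0001–1 μM, in RPMI 1640 with 0.1% BSA, 20 mM HEPES and 2.5 mM probenecid; fluorescence read on a fluorescent imaging plate reader.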

[4] = Effect on chemotaxis of eosinophils was determined; assay type: functional
[5] = biological target: 5-hydroxytryptamine receptor 2A (Homo sapiens, UniProt P28223); assay: Inhibition of binding to serotonin 5-hydroxytryptamine 2A receptor
Sequence of 5-hydroxytryptamine receptor 2A (P28223 whole entry): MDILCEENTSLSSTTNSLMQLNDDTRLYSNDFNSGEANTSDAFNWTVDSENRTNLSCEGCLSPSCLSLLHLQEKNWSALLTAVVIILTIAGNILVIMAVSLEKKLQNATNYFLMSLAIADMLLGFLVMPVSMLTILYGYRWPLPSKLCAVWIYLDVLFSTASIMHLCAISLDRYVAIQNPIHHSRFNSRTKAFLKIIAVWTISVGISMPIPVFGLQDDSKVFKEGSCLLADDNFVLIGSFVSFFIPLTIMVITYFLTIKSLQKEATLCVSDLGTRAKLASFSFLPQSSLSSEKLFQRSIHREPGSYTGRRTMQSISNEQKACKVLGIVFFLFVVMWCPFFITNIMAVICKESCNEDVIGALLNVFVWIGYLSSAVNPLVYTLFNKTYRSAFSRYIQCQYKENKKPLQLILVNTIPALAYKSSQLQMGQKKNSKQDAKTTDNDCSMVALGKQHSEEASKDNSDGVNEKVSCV

[6] = biological target: CC chemokine receptor 3 (Homo sapiens); assay: Binding affinity against CC chemokine receptor 3 was determined using human [125I]-eotaxin

- inhibition [1]: 36%
Compound: N#Cc1cccc(NC(=O)NCCCN2CCOC(Cc3ccccc3)C2)c1 (stereo unspecified)

- IC50 [2]: 7.1 nM
Compound: O=C(NCCCN1CCC[C@@H](Cc2ccc(F)cc2)C1)Nc1cccc(-n2ccnc2)c1

- IC50 [2]: 2.5 nM
- EC50 [3]: 2.4 nM
- Ki [5]: 1350 nM
- EC50 [4]: 25 nM
Compound: CC(=O)c1cccc(NC(=O)NCCCN2CCC[C@@H](Cc3ccc(F)cc3)C2)c1

- inhibition [1]: 14%
Compound: COc1cccc(NC(=O)NCCCN2CCOC(Cc3ccccc3)C2)c1 (stereo unspecified)

- IC50 [2]: 41 nM
- Ki [5]: 2940 nM
Compound: N#Cc1cccc(NC(=O)NCCCN2CCCC(Cc3ccccc3)C2)c1 (stereo unspecified)

- inhibition [1]: 66%
Compound: N#Cc1cccc(NC(=O)NCCCN2CCCC(CCc3ccccc3)C2)c1 (stereo unspecified)

- Ki [5]: 224 nM
Compound: COc1cccc(NC(=O)NCCCN2CCC(Cc3ccc(F)cc3)CC2)c1

- IC50 [2]: 0.6 nM
- EC50 [3]: 1.3 nM
- EC50 [4]: 3.2 nM
Compound: Cn1nnnc1-c1cccc(NC(=O)NCCCN2CCC[C@@H](Cc3ccc(F)cc3)C2)c1

- IC50 [2]: 39 nM
Compound: CC(=O)c1cccc(NC(=O)NCCCN2CCC[C@H](Cc3ccc(F)cc3)C2)c1

- IC50 [6]: 787 nM
- inhibition [1]: 84%
Compound: COc1cccc(NC(=O)NCCCN2CCCC(CCc3ccccc3)C2)c1 (stereo unspecified)

- IC50 [2]: 38 nM
- Ki [5]: 2240 nM
Compound: N#Cc1cccc(NC(=O)NCCCN2CCCC(Cc3ccccc3F)C2)c1 (stereo unspecified)

- Ki [5]: 770 nM
Compound: N#Cc1cccc(NC(=O)NCCCN2CCC(Cc3ccccc3)CC2)c1

- IC50 [2]: 29 nM
- Ki [5]: 2310 nM
Compound: N#Cc1cccc(NC(=O)NCCCN2CCCC(Cc3ccc(F)cc3)C2)c1 (stereo unspecified)

- Ki [5]: 613 nM
Compound: COc1cccc(NC(=O)NCCCN2CCC(Cc3ccccc3)CC2)c1

- inhibition [1]: 31%
Compound: COc1cccc(CC2CCCN(CCCNC(=O)Nc3cccc(C#N)c3)C2)c1 (stereo unspecified)

- IC50 [2]: 7.9 nM
Compound: O=C(NCCCN1CCC[C@@H](Cc2ccc(F)cc2)C1)Nc1cccc(-c2cnco2)c1

- IC50 [2]: 243 nM
Compound: N#Cc1cccc(NC(=O)NCCCN2CCCC(Cc3cccc(F)c3)C2)c1 (stereo unspecified)

- IC50 [2]: 55 nM
- Ki [5]: 913 nM
Compound: COc1cccc(NC(=O)NCCCN2CCCC(Cc3ccccc3)C2)c1 (stereo unspecified)

The next lines start with the compound.

Compound: O=C(NCCCN1CCC[C@@H](Cc2ccc(F)cc2)C1)Nc1cccc(-c2nnco2)c1
- IC50 [2]: 3.6 nM
- EC50 [3]: 45 nM

Compound: Cn1nnnc1-c1cc(NC(=O)NCCCN2CCC[C@@H](Cc3ccc(F)cc3)C2)cc(-c2nnnn2C)c1
- IC50 [2]: 0.7 nM
- EC50 [3]: 0.76 nM
- EC50 [4]: 0.4 nM

Compound: CC(=O)c1cccc(NC(=O)NCCCN2CC3CCC2[C@H](Cc2ccc(F)cc2)C3)c1 (stereo partly specified)
- IC50 [2]: 802 nM

Compound: CC(=O)c1cccc(NC(=O)NCCCN2C[C@H]3Cc4ccc(F)cc4C[C@H]3C2)c1
- IC50 [2]: 56 nM

Compound: N#Cc1cccc(NC(=O)NCCCN2CCCC(Cc3ccc(C(F)(F)F)cc3)C2)c1 (stereo unspecified)
- inhibition [1]: 11%

Compound: CC(=O)c1cccc(NC(=O)NCCCN2[C@@H]3CC[C@H]2C[C@@H](Cc2ccc(F)cc2)C3)c1 (stereo in doubt; 22)
- IC50 [2]: 47 nM

Compound: Cn1nnnc1-c1cc(NC(=O)NCCCN2CCC[C@@H](Cc3ccc(F)cc3)C2)cc(C(F)(F)F)c1
- IC50 [2]: 1.2 nM

Compound: CC(=O)c1cccc(NC(=O)NCCCN2C[C@@H]3C[C@@H](c4ccc(F)cc4)[C@@H]3C2)c1
- inhibition [1]: 68%

Compound: CC(=O)c1cc(NC(=O)NCCCN2CCC[C@@H](Cc3ccc(F)cc3)C2)cc(-c2nnnn2C)c1
- IC50 [2]: 2.6 nM

Compound: Cn1nnnc1-c1cc(NC(=O)NCCCN2CCC[C@@H](Cc3ccc(F)cc3)C2)cc(-c2ccccc2)c1
- IC50 [2]: 2.4 nM

Compound: Cc1cc(NC(=O)NCCCN2CCC[C@@H](Cc3ccc(F)cc3)C2)cc(-c2nnnn2C)c1
- IC50 [2]: 1.5 nM
- EC50 [3]: 0.9 nM
- EC50 [4]: 1 nM

Compound: Cn1nnnc1-c1cc(CO)cc(NC(=O)NCCCN2CCC[C@@H](Cc3ccc(F)cc3)C2)c1
- IC50 [2]: 0.9 nM

Compound: Cn1nnnc1-c1cc(Br)cc(NC(=O)NCCCN2CCC[C@@H](Cc3ccc(F)cc3)C2)c1
- IC50 [2]: 3.1 nM
- EC50 [3]: 3.4 nM
- EC50 [4]: < 1 nM

Compound: CC(=O)c1cccc(NC(=O)NCCCN2[C@@H]3CC[C@H]2C[C@@H](Cc2ccc(F)cc2)C3)c1 (stereo in doubt; 21)
- IC50 [2]: 7.4 nM

Compound: CNC(=O)c1cc(NC(=O)NCCCN2CCC[C@@H](Cc3ccc(F)cc3)C2)cc(-c2nnnn2C)c1
- IC50 [2]: 0.7 nM
- EC50 [3]: 0.6 nM
- EC50 [4]: < 1 nM

Compound: CC(=O)c1cccc(NC(=O)NCCCN2CCC(Cc3ccc(F)cc3)CC2)c1
- Ki [5]: 193 nM

Compound: N#Cc1cccc(NC(=O)NCCCN2CCC(Cc3ccc(F)cc3)C2)c1 (stereo unspecified)
- IC50 [2]: 31 nM
- Ki [5]: 178 nM

Compound: CCn1nnnc1-c1cccc(NC(=O)NCCCN2CCC[C@@H](Cc3ccc(F)cc3)C2)c1
- IC50 [2]: 1.2 nM

Compound: CC(=O)c1cccc(NC(=O)NCCCN2C[C@@H]3Cc4ccc(F)cc4C[C@H]3C2)c1
- IC50 [2]: 49 nM

Compound: CC(=O)c1cc(NC(=O)NCCCN2CCC[C@@H](Cc3ccc(F)cc3)C2)cc(C(C)=O)c1
- IC50 [2]: 1.2 nM
- EC50 [4]: 3 nM

Compound: CC(C)n1nnnc1-c1cccc(NC(=O)NCCCN2CCC[C@@H](Cc3ccc(F)cc3)C2)c1
- IC50 [2]: 3.1 nM

Compound: CC(=O)c1cccc(NC(=O)NCCCN2CCN(C(C)=O)C(Cc3ccc(F)cc3)C2)c1 (stereo unspecified)
- inhibition [1]: 0%

Compound: CC(=O)c1cccc(NC(=O)NCCCN2CC3CCC2[C@@H](Cc2ccc(F)cc2)C3)c1 (stereo partly specified)
- IC50 [2]: 169 nM

Compound: N#Cc1cccc(NC(=O)NCCCN2CCCC(Cc3ccc(F)cc3F)C2)c1 (stereo unspecified)
- IC50 [2]: 19 nM
- Ki [5]: 2350 nM

Compound: N#Cc1cccc(NC(=O)NCCCN2CCC(Cc3ccc(F)cc3)CC2)c1
- Ki [5]: 167 nM

Compound: CC(=O)c1cccc(NC(=O)NCCCN2CC3(Cc4ccc(F)cc4)CCC2CC3)c1
- IC50 [2]: 39 nM
